Measurements from ChEMBL document CHEMBL2346582, “Guanidino anthrathiophenediones as G-quadruplex binders: uptake, intracellular localization, and anti-Harvey-Ras gene activity in bladder cancer cells” (J Med Chem, 2013).

Species: Homo sapiens
Experiment: Thermal stabilization of human telomeric G-quadruplex FAM-TTAGGGTTAGGGTTAGGGTTAGGG-TAMRA DNA assessed as change in melting temperature at 1:5 DNA:ligand ratio by FRET assay
Method in brief: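 FRET melting of 200 nM dual-labelled quadruplex in 50 mM Tris-HCl with KCl (100 mM for htelo and hras-1, 10 mM for KRAS and hras-2). Ligand at r = 5 ([ligand]/[quadruplex]; hras-2 tabulated at r = 4). Samples held 5 min at 20 °C, then heated 1 °C/min to 95 °C. ΔTM is the TM with ligand minus TM without ligand (±0.5 K). For hras-1 both biphasic transitions are given.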

deltaTm: 35 K
Structure (SMILES): NCCOc1cc(C(=O)Nc2cc(OCCN)c3ccccc3n2)nc(C(=O)Nc2cc(OCCN)c3ccccc3n2)c1
